Assay results as given in ChEMBL document CHEMBL1131303, “New cyclooxygenase-2/5-lipoxygenase inhibitors. 2. 7-tert-butyl-2,3-dihydro-3,3-dimethylbenzofuran derivatives as gastrointestinal safe antiinflammatory and analgesic agents: variations of the dihydrobenzofuran ring” (J Med Chem, 1998).

Legend:
Mus musculus [1] = assay: The compound was tested for reduction in phenylquinone-induced abdominal constriction and is expressed in % reduction at a po (per oral) dose of 70 mg/kg.; assay type: functional, Abdomen
Summary of the method: (§1)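 Phenylquinone-induced abdominal constriction analgesia assay. A single oral screening dose of 70 mg/kg was given, and the read-out is percent reduction in constrictions versus control. Tebufelone and naproxen served as reference agents.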

Rattus norvegicus = assay: Carrageenan paw edema index (CPE index) as ratio of the reduction in paw volume of tested compound relative to the compound tebufelone at peroral dose of 50 mg/kg.; assay type: functional; details: route oral
[2] = biological target: T1, Polyunsaturated fatty acid 5-lipoxygenase (Rattus norvegicus, UniProt P12527); assay: Inhibition of 5-lipoxygenase (LOX)in RBL cells; assay type: cell-based
T1 sequence (P12527 whole entry): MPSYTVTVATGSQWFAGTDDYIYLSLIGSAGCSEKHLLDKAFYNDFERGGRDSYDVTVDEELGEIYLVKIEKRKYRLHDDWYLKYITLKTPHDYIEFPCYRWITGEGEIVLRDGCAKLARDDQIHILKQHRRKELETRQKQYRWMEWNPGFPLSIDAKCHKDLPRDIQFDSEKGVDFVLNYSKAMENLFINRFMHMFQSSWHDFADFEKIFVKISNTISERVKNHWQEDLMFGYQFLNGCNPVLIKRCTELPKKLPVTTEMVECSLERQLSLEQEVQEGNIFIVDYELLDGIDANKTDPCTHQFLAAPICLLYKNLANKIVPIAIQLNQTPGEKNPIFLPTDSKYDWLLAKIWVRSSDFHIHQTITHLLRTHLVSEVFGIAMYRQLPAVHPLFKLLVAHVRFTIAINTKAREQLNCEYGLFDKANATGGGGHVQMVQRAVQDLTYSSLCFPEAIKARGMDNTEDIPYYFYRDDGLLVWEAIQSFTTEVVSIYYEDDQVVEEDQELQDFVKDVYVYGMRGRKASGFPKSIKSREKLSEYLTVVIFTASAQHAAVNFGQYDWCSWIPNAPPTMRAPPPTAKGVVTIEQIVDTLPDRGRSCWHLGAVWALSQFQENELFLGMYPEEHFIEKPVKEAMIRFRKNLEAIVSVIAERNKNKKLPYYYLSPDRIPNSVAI

[3] = biological target: T2, Prostaglandin G/H synthase 2 (Homo sapiens, UniProt P35354)
T2 sequence (P35354 whole entry): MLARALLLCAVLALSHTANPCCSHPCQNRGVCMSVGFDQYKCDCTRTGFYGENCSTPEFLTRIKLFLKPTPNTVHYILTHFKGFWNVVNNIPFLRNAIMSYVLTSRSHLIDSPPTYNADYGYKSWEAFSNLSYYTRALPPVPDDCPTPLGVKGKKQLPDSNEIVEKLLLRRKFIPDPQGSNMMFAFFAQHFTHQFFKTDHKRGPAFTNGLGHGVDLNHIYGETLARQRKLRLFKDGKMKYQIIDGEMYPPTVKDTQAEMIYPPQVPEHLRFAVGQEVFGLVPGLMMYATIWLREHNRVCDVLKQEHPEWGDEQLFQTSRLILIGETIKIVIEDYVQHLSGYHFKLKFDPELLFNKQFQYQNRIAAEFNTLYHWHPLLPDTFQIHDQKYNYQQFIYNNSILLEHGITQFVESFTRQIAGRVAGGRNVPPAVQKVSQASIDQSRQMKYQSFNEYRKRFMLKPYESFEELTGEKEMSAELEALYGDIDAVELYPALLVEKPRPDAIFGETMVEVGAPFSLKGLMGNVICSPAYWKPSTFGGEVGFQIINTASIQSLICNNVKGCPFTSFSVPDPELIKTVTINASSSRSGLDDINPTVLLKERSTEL

[4] = biological target: Prostaglandin G/H synthase 1 (Homo sapiens, UniProt P23219); assay: Inhibition of Prostaglandin G/H synthase 1 (COX-1).
Summary of the method: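 Isolated human COX-1 enzyme from platelets. Duplicate samples were each tested in duplicate, and IC50 values were determined.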

Mus musculus [5] = species on record: Mus musculus; assay: The compound was tested for reduction in phenylquinone-induced abdominal constriction; assay type: functional; details: Abdomen
Mus musculus [6] = assay: The compound was tested for reduction in phenylquinone-induced abdominal constriction and is expressed in % reduction at a po (per pral) dose of 70 mg/kg.; assay type: functional, Abdomen; summary of the method: as §1
Mus musculus [7] = species on record: Mus musculus; assay: The compound was tested for effective dose for reduction in phenylquinone-induced abdominal constriction; assay type: functional; details: Abdomen
Summary of the method: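 Phenylquinone-induced abdominal constriction assay run as an oral dose-response study. The ED50 was derived from reduction of constrictions.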

Sequence of Prostaglandin G/H synthase 1 (P23219 whole entry): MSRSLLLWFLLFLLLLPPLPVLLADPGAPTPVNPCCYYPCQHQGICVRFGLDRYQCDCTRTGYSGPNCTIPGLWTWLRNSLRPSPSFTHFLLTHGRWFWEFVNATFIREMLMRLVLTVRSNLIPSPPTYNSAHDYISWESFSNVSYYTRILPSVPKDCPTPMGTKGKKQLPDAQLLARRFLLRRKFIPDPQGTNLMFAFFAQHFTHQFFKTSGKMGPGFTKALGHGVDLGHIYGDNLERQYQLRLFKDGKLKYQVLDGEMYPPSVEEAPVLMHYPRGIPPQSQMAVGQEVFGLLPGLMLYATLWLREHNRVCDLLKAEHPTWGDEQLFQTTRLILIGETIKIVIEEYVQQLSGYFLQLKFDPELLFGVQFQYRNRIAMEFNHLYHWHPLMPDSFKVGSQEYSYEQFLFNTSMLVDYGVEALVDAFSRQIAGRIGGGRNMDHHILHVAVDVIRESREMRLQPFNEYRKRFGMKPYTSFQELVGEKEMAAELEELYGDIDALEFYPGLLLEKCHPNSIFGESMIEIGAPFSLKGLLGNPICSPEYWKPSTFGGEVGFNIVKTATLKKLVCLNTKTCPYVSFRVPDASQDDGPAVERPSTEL

CCCC(=O)c1cc(C(C)(C)C)c2c(c1)C(C)(CC)CO2 (stereo not given) was tested, and the Reduction (Mus musculus [1]) was 45% and the CPE index (Rattus norvegicus) was 0.68.

C#CCCCC(=O)c1cc2c(c(C(C)(C)C)c1)OCCC2 showed a Reduction (Mus musculus [1]) of 79% and a CPE index (Rattus norvegicus) of 1.04.

For CC(C)(O)CC(=O)c1ccc2c(c1)C(C)(C)CO2, the CPE index (Rattus norvegicus) was 0.39.

CC(C)(C)c1cc(C(=O)CCCC2CC2)cc2c1OCCC2(C)C was tested, and the IC50 [2] was 8 µM, the Reduction (Mus musculus [1]) was 10% and the IC50 [3] was 3 µM. It also gave an IC50 [4] of 20 µM and a CPE index (Rattus norvegicus) of 0.57.

In the case of CC(C)(C)c1cc(C(=O)CCCC2CC2)cc2c1NCCC2(C)C, the CPE index (Rattus norvegicus) is reported as 0.

For CC(C)(O)CC(=O)c1cc(C(C)(C)C)c2c(c1)C(C)(C)CCO2, the CPE index (Rattus norvegicus) was 0.48.

Work on CN1CCC(C)(C)c2cc(C(=O)CCCC3CC3)cc(C(C)(C)C)c21 yielded a CPE index (Rattus norvegicus) of 0.37.

In the case of CCCCC(=O)c1cc2c(c(C(C)(C)C)c1)OCCC2, the CPE index (Rattus norvegicus) is reported as 0.21.

CC1(C)COc2c(C3CCCC3)cc(C(=O)CCCC3CC3)cc21 gave an IC50 [3] of 20 µM, an IC50 [4] greater than 100 µM and a CPE index (Rattus norvegicus) of 0.27.

CCCCC(=O)c1cc(C(C)(C)C)c2c(c1)C(C)(C)CCN2C was tested, and the IC50 [3] was 0.3 µM, the IC50 [4] was 2 µM and the CPE index (Rattus norvegicus) was 0.42.

For CCCCC(=O)c1cc(C(C)(C)C)c2c(c1)C(C)(C)CO2, the Reduction (Mus musculus [1]) was 38%.

For C#CCCCC(=O)c1cc(C(C)(C)C)c(O)c(C(C)(C)C)c1 [TEBUFELONE], the ED50 (Mus musculus [5]) was 26 mg/kg.

With CCCC(=O)c1ccc2c(c1)C(C)(C)CO2 the CPE index (Rattus norvegicus) was 0.31.

Work on CCCCC(=O)c1cc(C(C)(C)C)c2c(c1)C(C)(C)CCS2 yielded a Reduction (Mus musculus [6]) of 17%, an IC50 [3] of 0.4 µM and an IC50 [4] of 0.4 µM. The CPE index (Rattus norvegicus) was 0.86.

Work on CC1(C)COc2ccc(C(=O)CCCC3CC3)cc21 yielded an IC50 [3] of 8 µM, an IC50 [4] of 25 µM and a CPE index (Rattus norvegicus) of 0.5.

Compound CCCCC(=O)c1cc(C(C)(C)C)c2c(c1)C(C)(C)CCO2 has an ED50 (Mus musculus [7]) of 53 mg/kg and a CPE index (Rattus norvegicus) of 0.69.

In the case of CN1CC(C)(C)c2cc(C(=O)CCCC3CC3)cc(C(C)(C)C)c21, the CPE index (Rattus norvegicus) is reported as 0.36.

Compound CC(C)(C)c1cc(C(=O)CCCC2CC2)cc2c1OCCC2 has a CPE index (Rattus norvegicus) of 0.05.

C#CCCCC(=O)c1cc(C(C)(C)C)c2c(c1)C(C)(C)CCO2 gave a Reduction (Mus musculus [1]) of 46% and a CPE index (Rattus norvegicus) of 0.57.

CC(C)(C)c1cc(C(=O)CCCC2CC2)cc2c1OCC2(C)C showed an ED50 (Mus musculus [7]) of 11 mg/kg.

Work on COc1ccc2cc([C@H](C)C(=O)O)ccc2c1 [NAPROXEN] yielded an ED50 (Mus musculus [5]) of 1.3 mg/kg and a CPE index (Rattus norvegicus) of 1.06.

In the case of CC(C)(O)CC(=O)c1cc(C(C)(C)C)c2c(c1)C(C)(C)CO2, the CPE index (Rattus norvegicus) is reported as 0.49.

Compound CC(C)(C)c1cc(C(=O)CCCC2CC2)cc2c1OCC2 has an IC50 [2] of 12 µM, an ED50 (Mus musculus [7]) of 6 mg/kg and an IC50 [3] of 15 µM. For the same compound, the IC50 [4] was 5 µM and the CPE index (Rattus norvegicus) was 0.5.

CCc1cc(C(=O)CCCC2CC2)cc2c1OCC2(C)C gave an IC50 [2] of 18 µM, an IC50 [3] of 5 µM and an IC50 [4] of 20 µM.

Compound C#CCCCC(=O)c1cc2c(c(C(C)(C)C)c1)OCC2 has a Reduction (Mus musculus [1]) of 67% and a CPE index (Rattus norvegicus) of 0.84.

In the case of CCCCC(=O)c1ccc2c(c1)CCO2, the CPE index (Rattus norvegicus) is reported as 0.

For CC(C)(C)c1cc(C(=O)CCCC2CC2)cc2c1SCC2(C)C, the CPE index (Rattus norvegicus) was 0.74.

Work on CCCCC(=O)c1cc2c(c(C(C)(C)C)c1)OCC2 yielded an ED50 (Mus musculus [7]) of 0.6 mg/kg and a CPE index (Rattus norvegicus) of 0.69.

Compound CCCC(=O)c1cc(C(C)(C)C)c2c(c1)C(C)(C)CS2 has an ED50 (Mus musculus [7]) of 74 mg/kg, an IC50 [3] of 0.15 µM and an IC50 [4] of 1.5 µM. For the same compound, the CPE index (Rattus norvegicus) was 1.04.

With CC(C)(O)CC(=O)c1cc2c(c(C(C)(C)C)c1)OCC2 the ED50 (Mus musculus [7]) was 21 mg/kg and the CPE index (Rattus norvegicus) was 0.98.

Compound CCCC(=O)c1cc(C(C)(C)C)c2c(c1)C(C)(C)CO2 has an ED50 (Mus musculus [5]) of 21 mg/kg.

In the case of CCCCC(=O)c1cc(C(C)(C)C)c2c(c1)C(C)(C)CCN2, the CPE index (Rattus norvegicus) is reported as 0.02.

CC(C)(O)CC(=O)c1cc2c(c(C(C)(C)C)c1)OCCC2 gave a Reduction (Mus musculus [1]) of 50% and a CPE index (Rattus norvegicus) of 0.7.

For O=C(CCCC1CC1)c1ccc2c(c1)CCO2, the CPE index (Rattus norvegicus) was 0.13.
